Results published in ChEMBL document CHEMBL1125797, “Synthesis, characterization and myocardial uptake of cationic bis(arene)technetium(I) complexes” (J Med Chem, 1991).

What was measured:
[1] = system: Rattus norvegicus; assay: Biodistribution of compound in rat liver after 5 min of administration.; type: ADME, organism-based; details: in vivo
In short: (§1)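 Female Sprague-Dawley rats (150–200 g) received the complex in normal saline (~12.5 μCi/mL) through a lateral tail vein at ~25 μCi/kg. Rats were killed by cervical dislocation 5 min after injection. Tissues were washed with saline, blotted, weighed and γ-counted to give percent injected dose/g tissue.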

[2] = system: Rattus norvegicus; assay: Biodistribution of compound in rat kidney after 5 min of administration.; type: ADME, organism-based; details: in vivo; in short: as §1
[3] = Plasma protein binding (human); type: ADME, cell-free
In short: (§2)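 Test substance (0.02 mL) was added to 1.0 mL of heparinized fresh human plasma and incubated about 15 min. Duplicate samples were passed through Sephadex G-25 desalting columns by centrifugation. Eluate and gel were γ-counted for 1 min or to 1% σ error. % bound = net cpm eluate / net cpm (eluate + gel) × 100.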

[4] = system: Rattus norvegicus; assay: Biodistribution of compound in rat brain after 5 min of administration; type: ADME, organism-based; details: in vivo
[5] = system: Rattus norvegicus; assay: Biodistribution of compound in rat lung after 5 min of administration.; type: ADME, organism-based; details: in vivo; in short: as §1
[6] = species: Rattus norvegicus; assay: (§3) The compound was tested for the plasma binding in rat; type: ADME, organism-based
[7] = (§4) Biodistribution of compound in rat muscle after 5 min of administration.; type: ADME, organism-based, Muscle tissue; details: in vivo; in short: as §1
[8] = system: Rattus norvegicus; assay: Biodistribution of compound in rat blood after 5 min of administration.; type: ADME, organism-based; details: in vivo; in short: as §1
[9] = system: Rattus norvegicus; assay: Biodistribution of compound in rat heart after 5 min of administration.; type: ADME, organism-based; details: in vivo; in short: as §1
[10] = system: Rattus norvegicus; assay: as §4; type: ADME, organism-based, Muscle tissue; details: in vivo; in short: as §1
[11] = system: Rattus norvegicus; assay: Biodistribution of compound in rat kidney after 5 min of administration; type: ADME, organism-based; details: in vivo
In short: as §1, with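 “the 99mTc” for “the”, “via” for “through”, “They” for “Rats”, “γ-counted, and the read-out was” for “γ-counted to give”, “dose per g” for “dose/g”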

[12] = system: Rattus norvegicus; assay: Biodistribution of compound in rat blood after 5 min of administration; type: ADME, organism-based; details: in vivo
In short: as §1, with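 “the 99mTc” for “the”, “via” for “through”, “They” for “Rats”, “γ-counted, and the read-out was” for “γ-counted to give”, “dose per g” for “dose/g”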

[13] = system: Rattus norvegicus; assay: (§5) Biodistribution of compound in rat muscle after 5 min of administration; type: ADME, organism-based, Muscle tissue; details: in vivo; in short: as §1
[14] = system: Rattus norvegicus; assay: Biodistribution of compound in rat lung after 5 min of administration; type: ADME, organism-based; details: in vivo
In short: (§6)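 Rats received the 99mTc complex in normal saline (~12.5 μCi/mL) by lateral tail vein injection at ~25 μCi/kg and were killed by cervical dislocation at the stated time. Tissues were washed with saline, blotted, weighed and γ-counted to give percent injected dose/g. Time-course values are averages of male and female rats.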

[15] = system: Rattus norvegicus; assay: Biodistribution of compound in rat liver after 5 min of administration; type: ADME, organism-based; details: in vivo
In short: as §1, with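 “the 99mTc” for “the”, “via” for “through”, “They” for “Rats”, “γ-counted, and the read-out was” for “γ-counted to give”, “dose per g” for “dose/g”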

[16] = system: Rattus norvegicus; assay: Biodistribution of compound in rat heart after 5 min of administration; type: ADME, organism-based; details: in vivo
In short: as §1, with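 “the 99mTc” for “the”, “via” for “through”, “They” for “Rats”, “γ-counted, and the read-out was” for “γ-counted to give”, “dose per g” for “dose/g”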

[17] = species: Homo sapiens; assay: The compound was tested for the plasma binding in human.; type: functional; in short: as §2
[18] = species: Rattus norvegicus; assay: as §3; type: functional
In short: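 Plasma protein binding was measured in rat plasma samples collected during the rat biodistribution studies, after tail vein injection of the 99mTc complex in saline (~25 μCi/kg).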

[19] = The compound was tested for the plasma binding in human; type: ADME, cell-free
In short: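 Fresh heparinized human plasma (1.0 mL, obtained daily) was spiked with 0.02 mL test solution and incubated about 15 min. Duplicate samples went through saline-equilibrated Sephadex G-25 desalting columns by centrifugation. Eluate and gel were γ-counted for 1 min or to 1% σ error. % bound = net cpm eluate / net cpm (eluate + gel) × 100.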

[20] = as §5; type: ADME, organism-based, Muscle tissue; details: in vivo; in short: as §6

BIS(DODECAHYDROTRIPHENYLENE) TECHNETIUM
Dose/g [1]: 1%
Dose/g [2]: 12%
Plasma binding [3]: 84%
Dose/g [4]: 0.02%
Dose/g [5]: 1%
Plasma binding [6]: 34%
Dose/g [7]: 0.55%
Dose/g [8]: 0.16%
Dose/g [9]: 2.6%

BIS(HEXAETHYLBENZENE) TECHNETIUM
Dose/g [1]: 8.4%
Dose/g [2]: 10%
Plasma binding [3]: 84%
Dose/g [4]: 0.06%
Dose/g [5]: 5.7%
Plasma binding [6]: 50%
Dose/g [7]: 0.33%
Dose/g [8]: 0.4%
Dose/g [9]: 1.3%

BIS(HEXAMETHYLBENZENE)TECHNETIUM
Dose/g [1]: 0.79%
Dose/g [2]: 6.2%
Plasma binding [3]: 72%
Dose/g [4]: 0.03%
Dose/g [5]: 1.2%
Plasma binding [6]: 57%
Dose/g [7]: 0.55%
Dose/g [8]: 0.16%
Dose/g [9]: 3%

BIS(INDAN)TECHNETIUM
Dose/g [1]: 1.7%
Dose/g [2]: 11%
Plasma binding [3]: 17%
Dose/g [5]: 0.98%
Plasma binding [6]: 6.8%
Dose/g [10]: 0.23%
Dose/g [8]: 0.077%
Dose/g [9]: 1.1%

BIS(PENTAMETHYLBENZENE) TECHNETIUM
Dose/g [1]: 0.45%
Dose/g [2]: 5.5%
Plasma binding [3]: 55%
Dose/g [4]: 0.02%
Dose/g [5]: 1.6%
Plasma binding [6]: 57%
Dose/g [7]: 0.66%
Dose/g [8]: 0.14%
Dose/g [9]: 3.5%

BIS(TETRAHYDROACENAPHTHENE) TECHNETIUM
Dose/g [1]: 0.45%
Dose/g [2]: 6%
Plasma binding [3]: 90%
Dose/g [5]: 1.4%
Plasma binding [6]: 27%
Dose/g [10]: 0.82%
Dose/g [8]: 0.23%
Dose/g [9]: 4%

BIS(TOLUENE)TECHNETIUM [listing 1 of 2 here]
Dose/g [11]: 3.4%
Dose/g [12]: 0.2%
Dose/g [13]: 0.069%
Dose/g [14]: 0.51%
Dose/g [15]: 2.6%
Dose/g [16]: 0.22%

BIS(TOLUENE)TECHNETIUM [listing 2 of 2 here]
PPB [17]: 11%
PPB [18]: 8.9%

BIS(TRINDAN) TECHNETIUM
Dose/g [1]: 1%
Dose/g [2]: 9.3%
Plasma binding [3]: 27%
Dose/g [4]: 0.02%
Dose/g [5]: 1%
Plasma binding [6]: 23%
Dose/g [7]: 0.49%
Dose/g [8]: 0.09%
Dose/g [9]: 1.5%

Bis(1,1,4,6,7-pentamethylindane)technetium
Dose/g [1]: 1.2%
Dose/g [2]: 5%
Plasma binding [3]: 95%
Dose/g [4]: 0.06%
Dose/g [5]: 2.5%
Plasma binding [6]: 81%
Dose/g [7]: 0.56%
Dose/g [8]: 0.49%
Dose/g [9]: 3.3%

Bis(1,1,4,6-tetramethylindane)technetium
Dose/g [1]: 0.73%
Dose/g [2]: 6.4%
Plasma binding [3]: 94%
Dose/g [4]: 0.04%
Dose/g [5]: 1.5%
Plasma binding [6]: 75%
Dose/g [7]: 0.66%
Dose/g [8]: 0.35%
Dose/g [9]: 3.4%

Bis(1,2,3,4,5,6,7,8-octahydroanthracene)technetium
Dose/g [1]: 0.79%
Dose/g [2]: 9.1%
Plasma binding [3]: 35%
Dose/g [4]: 0.02%
Dose/g [5]: 0.9%
Plasma binding [6]: 32%
Dose/g [7]: 0.48%
Dose/g [8]: 0.16%
Dose/g [9]: 1.8%

Bis(1,2,3,4-tetrahydronaphthalene)technetium
Dose/g [1]: 0.65%
Dose/g [2]: 9.1%
Plasma binding [3]: 51%
Dose/g [5]: 1%
Plasma binding [6]: 5.8%
Dose/g [10]: 0.51%
Dose/g [8]: 0.24%
Dose/g [9]: 2.6%

Bis(1,2,3,4-tetramethylbenzene)technetium
Dose/g [1]: 0.73%
Dose/g [2]: 8.2%
Plasma binding [3]: 46%
Dose/g [5]: 1.1%
Plasma binding [6]: 22%
Dose/g [10]: 0.66%
Dose/g [8]: 0.094%
Dose/g [9]: 2.4%

Bis(1,2,3,5-tetramethylbenzene)technetium
PPB [17]: 36%
PPB [18]: 21%

Bis(1,2,3-trimethylbenzene)technetium
Dose/g [11]: 9%
Dose/g [12]: 0.13%
Dose/g [13]: 0.27%
Dose/g [14]: 0.66%
Plasma binding [6]: 6.6%
Dose/g [15]: 1%
Dose/g [16]: 1%
Plasma binding [19]: 24%

Bis(1,2,4,5-tetramethylbenzene)technetium
Dose/g [1]: 0.9%
Dose/g [2]: 9.8%
Plasma binding [3]: 42%
Dose/g [4]: 0.02%
Dose/g [5]: 1.3%
Plasma binding [6]: 18%
Dose/g [7]: 0.72%
Dose/g [8]: 0.28%
Dose/g [9]: 2.3%

Bis(1,2,4-trimethylbenzene)technetium
Dose/g [11]: 7%
Dose/g [12]: 0.38%
Dose/g [13]: 0.32%
Dose/g [14]: 0.78%
Plasma binding [6]: 12%
Dose/g [15]: 0.8%
Dose/g [16]: 1.4%
Plasma binding [19]: 20%

Bis(1,2-diethylbenzene)technetium
Dose/g [1]: 0.62%
Dose/g [2]: 7.8%
Plasma binding [3]: 84%
Dose/g [4]: 0.03%
Dose/g [5]: 1.3%
Plasma binding [6]: 21%
Dose/g [7]: 0.58%
Dose/g [8]: 0.1%
Dose/g [9]: 3%

Bis(1,3,5-tri-tert-butylbenzene)technetium
Dose/g [1]: 2%
Dose/g [2]: 8%
Plasma binding [3]: 81%
Dose/g [4]: 0.04%
Dose/g [5]: 1.3%
Plasma binding [6]: 60%
Dose/g [7]: 0.38%
Dose/g [8]: 0.49%
Dose/g [9]: 1%

Bis(1,3,5-triethylbenzene)technetium
Dose/g [1]: 1.4%
Dose/g [2]: 7.3%
Plasma binding [3]: 83%
Dose/g [4]: 0.04%
Dose/g [5]: 1.1%
Plasma binding [6]: 48%
Dose/g [7]: 0.63%
Dose/g [8]: 0.24%
Dose/g [9]: 2.8%

Bis(1,3-diethylbenzene)technetium
Dose/g [1]: 0.46%
Dose/g [2]: 5.1%
Plasma binding [3]: 64%
Dose/g [4]: 0.03%
Dose/g [5]: 1.2%
Plasma binding [6]: 19%
Dose/g [7]: 0.64%
Dose/g [8]: 0.09%
Dose/g [9]: 2.8%

Bis(1,4-diethylbenzene)technetium
Dose/g [1]: 0.58%
Dose/g [2]: 5.4%
Plasma binding [3]: 60%
Dose/g [4]: 0.03%
Dose/g [5]: 1.4%
Plasma binding [6]: 16%
Dose/g [7]: 0.66%
Dose/g [8]: 0.13%
Dose/g [9]: 3.8%

Bis(1-methyl-(2-propyl)benzene)technetium
Dose/g [1]: 0.42%
Dose/g [2]: 5%
Plasma binding [3]: 75%
Dose/g [5]: 1.1%
Plasma binding [6]: 27%
Dose/g [10]: 0.56%
Dose/g [8]: 0.16%
Dose/g [9]: 2.5%

Bis(4,6-dimethylindane)technetium
Dose/g [1]: 0.66%
Dose/g [2]: 8.4%
Plasma binding [3]: 57%
Dose/g [4]: 0.03%
Dose/g [5]: 1.4%
Plasma binding [6]: 54%
Dose/g [7]: 0.42%
Dose/g [8]: 0.12%
Dose/g [9]: 3.6%

Bis(5-isopropyl-m-xylene)technetium
Dose/g [1]: 0.38%
Dose/g [2]: 6.5%
Plasma binding [3]: 80%
Dose/g [5]: 1.3%
Plasma binding [6]: 18%
Dose/g [10]: 0.7%
Dose/g [8]: 0.18%
Dose/g [9]: 3.2%

Bis(m-xylene)technetium
Dose/g [11]: 8%
Dose/g [20]: 0.17%
Dose/g [12]: 0.1%
Dose/g [14]: 0.59%
Dose/g [15]: 2%
Dose/g [16]: 0.47%

Bis(toluene)technetium [listing 1 of 2 here]
Dose/g [11]: 3.4%
Dose/g [20]: 0.069%
Dose/g [12]: 0.2%
Dose/g [14]: 0.51%
Dose/g [15]: 2.6%
Dose/g [16]: 0.22%

Bis(toluene)technetium [listing 2 of 2 here]
PPB [17]: 11%
PPB [18]: 8.9%
